From PMC5148661 (ACS infectious diseases, 2016)
Values after ≈ are worked out from the molar mass of the structure shown. Like-named read-outs stand apart in the source and are kept apart here.

Key:
Rabbit DHODH = Rabbit DHODH (Oryctolagus cuniculus, UniProt G1SWF3); conditions: read-out: Rabbit DHODH IC50; cited from earlier work
P. falciparum 3D7 = conditions: cited from earlier work
[1] = dogs; DSM265; cited from earlier work
[2] = DSM265; cited from earlier work
P. cynomolgi DHODH = P. cynomolgi DHODH (Plasmodium cynomolgi, UniProt K6UE05); conditions: read-out: P. cynomolgi DHODH IC50; cited from earlier work
Sequence of P. cynomolgi DHODH (K6UE05 1-385): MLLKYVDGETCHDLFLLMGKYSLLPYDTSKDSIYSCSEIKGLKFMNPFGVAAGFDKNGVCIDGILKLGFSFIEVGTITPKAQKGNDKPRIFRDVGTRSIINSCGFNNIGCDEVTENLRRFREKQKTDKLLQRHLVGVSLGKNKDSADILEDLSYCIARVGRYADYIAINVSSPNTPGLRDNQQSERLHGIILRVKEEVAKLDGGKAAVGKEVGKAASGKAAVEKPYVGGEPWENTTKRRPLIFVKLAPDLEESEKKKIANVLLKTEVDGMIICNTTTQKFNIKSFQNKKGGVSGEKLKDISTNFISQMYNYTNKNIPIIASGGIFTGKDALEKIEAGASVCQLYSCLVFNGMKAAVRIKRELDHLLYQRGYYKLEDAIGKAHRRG

P. vivax field isolates = assay: ex vivo 48 h schizont maturation assay; format: cell-based
How it was run: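 Field isolates came from patients at malaria clinics in Timika, Papua, Indonesia, and were tested in a 48 h schizont maturation assay adapted from the WHO microtest at 2% hematocrit. P. falciparum was run in RPMI 1640 with 10% AB+ human serum. P. vivax was run in McCoy's 5A with 20% AB+ human serum.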

Minipig DHODH = Minipig DHODH (Sus scrofa, UniProt F1S3B0); conditions: read-out: Minipig DHODH IC50; cited from earlier work
Sequence of Minipig DHODH (F1S3B0 1-395): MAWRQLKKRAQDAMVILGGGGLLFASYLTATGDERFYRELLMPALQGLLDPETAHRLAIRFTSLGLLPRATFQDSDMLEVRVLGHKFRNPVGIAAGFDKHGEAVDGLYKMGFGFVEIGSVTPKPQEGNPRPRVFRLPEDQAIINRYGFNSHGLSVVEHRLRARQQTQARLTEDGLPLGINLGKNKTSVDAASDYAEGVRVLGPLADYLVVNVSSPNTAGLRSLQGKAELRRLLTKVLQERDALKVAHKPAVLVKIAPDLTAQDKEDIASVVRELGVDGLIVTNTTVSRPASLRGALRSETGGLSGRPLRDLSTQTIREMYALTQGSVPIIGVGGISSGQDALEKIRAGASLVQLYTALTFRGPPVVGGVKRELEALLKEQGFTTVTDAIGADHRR

[3] = tested on: P. falciparum 3D7A parasites; conditions: DSM265, cited from earlier work
[4] = kinetic solubility in pH 6.5 buffer; format: physicochemical; conditions: aqueous buffer pH 6.5, pH 6.5
[5] = across species; DSM265; cited from earlier work
Human HepG2 cells = assay: cytotoxicity against a human cell line; format: cell-based; conditions: read-out: HepG2 growth inhibition EC50; 95% CI in parentheses

Sequence of Rabbit DHODH (G1SWF3 1-395): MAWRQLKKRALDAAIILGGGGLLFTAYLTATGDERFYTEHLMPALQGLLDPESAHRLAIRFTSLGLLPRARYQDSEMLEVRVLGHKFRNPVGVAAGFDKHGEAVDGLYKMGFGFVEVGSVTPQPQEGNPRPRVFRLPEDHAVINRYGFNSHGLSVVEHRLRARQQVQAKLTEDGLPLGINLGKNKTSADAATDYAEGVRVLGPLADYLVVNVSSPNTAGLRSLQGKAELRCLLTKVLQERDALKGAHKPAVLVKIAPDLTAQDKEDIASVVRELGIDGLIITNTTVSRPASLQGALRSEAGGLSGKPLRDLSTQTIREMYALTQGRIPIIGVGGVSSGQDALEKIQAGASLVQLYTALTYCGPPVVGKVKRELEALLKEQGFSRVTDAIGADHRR

Structure (SMILES) | IC50 (Rabbit DHODH) [µM] | EC50 (P. falciparum 3D7; read-out: Pf3D7 EC50, whole cell P. falciparum 3D7, albumax media, 72 h) [nM] | EC50 (P. falciparum 3D7; read-out: unbound EC50, P. falciparum 3D7 in vitro 72 h growth assay, DSM265) [nM] | systemic plasma clearance [1] [mL/min/kg] | unbound intrinsic clearance [1] [mL/min/kg] | predicted human half-life [2] [h] | IC50 (P. cynomolgi DHODH) [nM] | sensitivity of P. vivax versus P. falciparum field isolates (P. vivax field isolates) [fold] | IC50 (Minipig DHODH) [µM] | EC50 ([3]; read-out: EC50, 48 h growth assay (PRR), P. falciparum 3D7, 48 h) [nM] | EC50 ([3]; read-out: unbound EC50, P. falciparum 3D7 48 h growth assay (PRR)) [nM] | solubility kinetic [4] [µg/mL] | oral bioavailability [5] | EC50 (Human HepG2 cells) [nM]
Cc1cc(Nc2ccc(S(F)(F)(F)(F)F)cc2)n2nc(C(C)(F)F)nc2n1 [DSM265] | > 100 | 4.3 | 0.73 | 1.2 | 183 | 100 | 12 | 5 | ~100 | 11 | 1.9 | 12.5 (≈ 30.1 µM) | 20-70% | 
O=C(O)c1[nH]c(=O)[nH]c(=O)c1F [5-fluoroorotate, reference compound] |  |  |  |  |  |  |  |  |  |  |  |  |  | 770
